Measured values: ChEMBL document CHEMBL1142894, “Preparation of 5-aryl-3-alkylthio-l,2,4-triazoles and corresponding sulfones with antiinflammatory-analgesic activity” (Bioorg Med Chem, 2007)
Calls of active or inactive are those of the source. No cut-off for these calls is given here.

Experiments:
Mus musculus [1] = experiment: Antiinflammatory activity against carrageenan-induced paw edema in Swiss albino mouse assessed as swelling thickness at 25 mg/kg, po after 180 mins; type: functional
Summary of the method: (§1)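 Oral dosing in 0.5% CMC; vehicle to controls. Then carrageenan (0.5 mg/25 ll, freshly suspended in 154 mM saline) injected into the right hind paw subplantar tissue; saline into the left paw. Right-left footpad thickness difference measured by dial gauge calliper every 90 min over 6 h. Inhibition % is relative to vehicle control. n = 6; mean ± SEM.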

Mus musculus [2] = experiment: Inhibition of carrageenan-induced paw edema in Swiss albino mouse at 100 mg/kg, po after 180 mins relative to control; type: functional; conditions: 3 h; summary of the method: as §1
Mus musculus [3] = experiment: Inhibition of carrageenan-induced paw edema in Swiss albino mouse at 25 mg/kg, po after 270 mins relative to control; type: functional; conditions: 4.5 h; summary of the method: as §1
Mus musculus [4] = experiment: Inhibition of carrageenan-induced paw edema in Swiss albino mouse at 100 mg/kg, po after 90 mins relative to control; type: functional; conditions: 1.5 h; summary of the method: as §1
Mus musculus [5] = experiment: Inhibition of carrageenan-induced paw edema in Swiss albino mouse at 200 mg/kg, po after 90 mins relative to control; type: functional; conditions: 1.5 h; summary of the method: as §1
Mus musculus [6] = experiment: Inhibition of p-benzoquinone-induced writhing in Swiss albino mouse at 100 mg/kg, po relative to control; type: functional
Summary of the method: (§2)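 Mice, n = 6 per group, dosed orally with a suspension in 0.5% sodium CMC. 60 min later, 0.1 ml/10 g of 2.5% […] p-benzoquinone in distilled water given ip. Abdominal writhes counted per animal for 15 min, starting 5 min after injection. Expressed as % change in mean writhing count versus vehicle controls.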

Mus musculus [7] = experiment: Inhibition of carrageenan-induced paw edema in Swiss albino mouse at 50 mg/kg, po after 180 mins relative to control; type: functional; conditions: 3 h; summary of the method: as §1
Mus musculus [8] = experiment: Analgesic activity against p-benzoquinone-induced abdominal constriction in Swiss albino mouse assessed as number of writhings at 25 mg/kg, po; type: functional, Abdomen
Summary of the method: (§3)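 Test samples given orally in 0.5% CMC; vehicle to controls. 60 min later, 2.5% (v/v) p-benzoquinone in distilled water, 0.1 ml/10 g, given i.p. Mice housed singly; writhes counted for 15 min starting 5 min after injection. Activity is % change from vehicle controls. n = 6; mean ± SEM.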

Mus musculus [9] = experiment: Gastric-ulcerogenic effect in Swiss albino mouse assessed as lesions at 25 mg/kg, po; type: functional, organism-based; set-up: dose 25 mg/kg
Summary of the method: (§4)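 Mice killed under deep ether anesthesia 3 h after the writhing test; the oral dose in 0.5% CMC was the one used in that test. Stomachs removed, opened along the great curvature and examined under a dissecting microscope for lesions or bleeding. Reported as ratio of ulceration; n = 6.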

Mus musculus [10] = experiment: Antiinflammatory activity against carrageenan-induced paw edema in Swiss albino mouse assessed as swelling thickness at 50 mg/kg, po after 360 mins; type: functional; summary of the method: as §1
Mus musculus [11] = experiment: Antiinflammatory activity against carrageenan-induced paw edema in Swiss albino mouse assessed as swelling thickness at 200 mg/kg, po after 90 mins; type: functional; summary of the method: as §1
Mus musculus [12] = experiment: Antiinflammatory activity against carrageenan-induced paw edema in Swiss albino mouse assessed as swelling thickness at 50 mg/kg, po after 180 mins; type: functional; summary of the method: as §1
Mus musculus [13] = experiment: Antiinflammatory activity against carrageenan-induced paw edema in Swiss albino mouse assessed as swelling thickness at 200 mg/kg, po after 360 mins; type: functional; summary of the method: as §1
Mus musculus [14] = experiment: Inhibition of carrageenan-induced paw edema in Swiss albino mouse at 200 mg/kg, po after 270 mins relative to control; type: functional; conditions: 4.5 h; summary of the method: as §1
Mus musculus [15] = experiment: Inhibition of carrageenan-induced paw edema in Swiss albino mouse at 25 mg/kg, po after 180 mins relative to control; type: functional; conditions: 3 h; summary of the method: as §1
Mus musculus [16] = experiment: Inhibition of carrageenan-induced paw edema in Swiss albino mouse at 200 mg/kg, po after 180 mins relative to control; type: functional; conditions: 3 h; summary of the method: as §1
Mus musculus [17] = experiment: Antiinflammatory activity against carrageenan-induced paw edema in Swiss albino mouse assessed as swelling thickness at 100 mg/kg, po after 270 mins; type: functional; summary of the method: as §1
Mus musculus [18] = experiment: Antiinflammatory activity against carrageenan-induced paw edema in Swiss albino mouse assessed as swelling thickness at 100 mg/kg, po after 360 mins; type: functional; summary of the method: as §1
Mus musculus [19] = experiment: Inhibition of p-benzoquinone-induced writhing in Swiss albino mouse at 200 mg/kg, po relative to control; type: functional; summary of the method: as §2
Mus musculus [20] = experiment: Antiinflammatory activity against carrageenan-induced paw edema in Swiss albino mouse assessed as swelling thickness at 200 mg/kg, po after 180 mins; type: functional; summary of the method: as §1
Mus musculus [21] = experiment: Inhibition of carrageenan-induced paw edema in Swiss albino mouse at 100 mg/kg, po after 360 mins relative to control; type: functional; conditions: 6 h; summary of the method: as §1
Mus musculus [22] = experiment: Acute toxicity in Swiss albino mouse assessed as lethal effect at 200 mg/kg/day, po after 72 hrs; type: organism-based; set-up: route oral; conditions: in vivo
Summary of the method: (§5)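 Oral single dose suspended in 0.5% carboxymethylcellulose, given after a 24 h fast; food and water returned 1 h after dosing. Vehicle-only controls. Mice observed at 1 h, then once daily for 72 h, for toxic signs and mortality.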

Mus musculus [23] = experiment: Antiinflammatory activity against carrageenan-induced paw edema in Swiss albino mouse assessed as swelling thickness at 100 mg/kg, po after 90 mins; type: functional; summary of the method: as §1
Mus musculus [24] = experiment: Inhibition of carrageenan-induced paw edema in Swiss albino mouse at 50 mg/kg, po after 90 mins relative to control; type: functional; conditions: 1.5 h
Summary of the method: (§6)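 Mice, n = 6 per group. Test agent given orally as a suspension in 0.5% sodium CMC in distilled water; controls received vehicle only. Afterwards, 0.5 mg/25 ll carrageenan in saline (154 mM NaCl) injected subplantar into the right hind paw, saline into the left. Right-minus-left footpad thickness measured by dial gauge caliper every 90 min for 6 h. Inhibition is relative to vehicle-control group means.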

Mus musculus [25] = experiment: Inhibition of p-benzoquinone-induced writhing in Swiss albino mouse at 50 mg/kg, po relative to control; type: functional; summary of the method: as §2
Mus musculus [26] = experiment: Antiinflammatory activity against carrageenan-induced paw edema in Swiss albino mouse assessed as swelling thickness at 25 mg/kg, po after 90 mins; type: functional; summary of the method: as §1
Mus musculus [27] = experiment: Analgesic activity against p-benzoquinone-induced abdominal constriction in Swiss albino mouse assessed as number of writhings at 200 mg/kg, po; type: functional, Abdomen; summary of the method: as §3
Mus musculus [28] = experiment: Antiinflammatory activity against carrageenan-induced paw edema in Swiss albino mouse assessed as swelling thickness at 50 mg/kg, po after 90 mins; type: functional; summary of the method: as §1
Mus musculus [29] = experiment: Antiinflammatory activity against carrageenan-induced paw edema in Swiss albino mouse assessed as swelling thickness at 50 mg/kg, po after 270 mins; type: functional; summary of the method: as §1
Mus musculus [30] = experiment: Inhibition of carrageenan-induced paw edema in Swiss albino mouse at 25 mg/kg, po after 90 mins relative to control; type: functional; conditions: 1.5 h; summary of the method: as §1
Mus musculus [31] = experiment: Inhibition of carrageenan-induced paw edema in Swiss albino mouse at 200 mg/kg, po after 360 mins relative to control; type: functional; conditions: 6 h; summary of the method: as §1
Mus musculus [32] = experiment: Inhibition of carrageenan-induced paw edema in Swiss albino mouse at 25 mg/kg, po after 360 mins relative to control; type: functional; conditions: 6 h; summary of the method: as §1
Mus musculus [33] = experiment: Antiinflammatory activity against carrageenan-induced paw edema in Swiss albino mouse assessed as swelling thickness at 200 mg/kg, po after 270 mins; type: functional; summary of the method: as §1
Mus musculus [34] = experiment: Gastric-ulcerogenic effect in Swiss albino mouse assessed as lesions at 100 mg/kg, po; type: functional, organism-based; set-up: dose 100 mg/kg; summary of the method: as §4
Mus musculus [35] = experiment: Antiinflammatory activity against carrageenan-induced paw edema in Swiss albino mouse assessed as swelling thickness at 100 mg/kg, po after 180 mins; type: functional; summary of the method: as §1
Mus musculus [36] = experiment: Inhibition of carrageenan-induced paw edema in Swiss albino mouse at 50 mg/kg, po after 270 mins relative to control; type: functional; conditions: 4.5 h; summary of the method: as §6
Mus musculus [37] = experiment: Antiinflammatory activity against carrageenan-induced paw edema in Swiss albino mouse assessed as swelling thickness at 25 mg/kg, po after 360 mins; type: functional; summary of the method: as §1
Mus musculus [38] = experiment: Analgesic activity against p-benzoquinone-induced abdominal constriction in Swiss albino mouse assessed as number of writhings at 100 mg/kg, po; type: functional, Abdomen; summary of the method: as §3
Mus musculus [39] = experiment: Inhibition of carrageenan-induced paw edema in Swiss albino mouse at 50 mg/kg, po after 360 mins relative to control; type: functional; conditions: 6 h; summary of the method: as §6
Mus musculus [40] = experiment: Inhibition of carrageenan-induced paw edema in Swiss albino mouse at 100 mg/kg, po after 270 mins relative to control; type: functional; conditions: 4.5 h; summary of the method: as §1
Mus musculus [41] = experiment: Analgesic activity against p-benzoquinone-induced abdominal constriction in Swiss albino mouse assessed as number of writhings at 50 mg/kg, po; type: functional, Abdomen; summary of the method: as §3
Mus musculus [42] = experiment: Antiinflammatory activity against carrageenan-induced paw edema in Swiss albino mouse assessed as swelling thickness at 25 mg/kg, po after 270 mins; type: functional; summary of the method: as §1
Mus musculus [43] = experiment: Acute toxicity in Swiss albino mouse assessed as lethal effect at 25 mg/kg/day, po after 72 hrs; type: organism-based; set-up: route oral; conditions: in vivo; summary of the method: as §5
Mus musculus [44] = experiment: Inhibition of p-benzoquinone-induced writhing in Swiss albino mouse at 25 mg/kg, po relative to control; type: functional; summary of the method: as §2
Mus musculus [45] = experiment: Acute toxicity in Swiss albino mouse assessed as lethal effect at 50 mg/kg/day, po after 72 hrs; type: organism-based; set-up: route oral; conditions: in vivo; summary of the method: as §5
Mus musculus [46] = experiment: Acute toxicity in Swiss albino mouse assessed as lethal effect at 100 mg/kg/day, po after 72 hrs; type: organism-based; set-up: route oral; conditions: in vivo; summary of the method: as §5
Mus musculus [47] = experiment: Gastric-ulcerogenic effect in Swiss albino mouse assessed as lesions at 50 mg/kg, po; type: functional, organism-based; set-up: dose 50 mg/kg; summary of the method: as §4

CCS(=O)(=O)c1nc(-c2ccccc2)n[nH]1
Activity (Mus musculus [1]): 54.9 10^-2mm
inhibition in vivo at 100 mg/kg (Mus musculus [2]): 31.7%
inhibition in vivo at 25 mg/kg (Mus musculus [3]): 10.3%
inhibition in vivo at 100 mg/kg (Mus musculus [4]): 25.9%
inhibition in vivo at 200 mg/kg (Mus musculus [5]): 9.9%
inhibition in vivo at 100 mg/kg (Mus musculus [6]): 41.9%
inhibition in vivo at 50 mg/kg (Mus musculus [7]): 30.5%
Activity (Mus musculus [8]): 38.2
Activity (Mus musculus [9]): Active
Activity (Mus musculus [10]): 44.2 10^-2mm
Activity (Mus musculus [11]): 47.9 10^-2mm
Activity (Mus musculus [12]): 41.3 10^-2mm
Activity (Mus musculus [13]): 65.2 10^-2mm
inhibition in vivo at 200 mg/kg (Mus musculus [14]): 11.1%
inhibition in vivo at 25 mg/kg (Mus musculus [15]): 7.7%
inhibition in vivo at 200 mg/kg (Mus musculus [16]): 11.9%
Activity (Mus musculus [17]): 39.2 10^-2mm
Activity (Mus musculus [18]): 43.5 10^-2mm
inhibition in vivo at 200 mg/kg (Mus musculus [19]): 5.6%
Activity (Mus musculus [20]): 52.3 10^-2mm
inhibition in vivo at 100 mg/kg (Mus musculus [21]): 36.8%
Activity (Mus musculus [22]): Non-toxic
Activity (Mus musculus [23]): 33.2 10^-2mm
inhibition in vivo at 50 mg/kg (Mus musculus [24]): 26.3%
inhibition in vivo at 50 mg/kg (Mus musculus [25]): 48.1%
Activity (Mus musculus [26]): 48.6 10^-2mm
Activity (Mus musculus [27]): 48.5
Activity (Mus musculus [28]): 39.2 10^-2mm
Activity (Mus musculus [29]): 44.6 10^-2mm
inhibition in vivo at 25 mg/kg (Mus musculus [30]): 8.6%
inhibition in vivo at 200 mg/kg (Mus musculus [31]): 9.4%
inhibition in vivo at 25 mg/kg (Mus musculus [32]): 13.3%
Activity (Mus musculus [33]): 57.6 10^-2mm
Activity (Mus musculus [34]): Active
Activity (Mus musculus [35]): 35.2 10^-2mm
inhibition in vivo at 50 mg/kg (Mus musculus [36]): 31.2%
Activity (Mus musculus [37]): 62.4 10^-2mm
Activity (Mus musculus [38]): 27.5
inhibition in vivo at 50 mg/kg (Mus musculus [39]): 38.6%
inhibition in vivo at 100 mg/kg (Mus musculus [40]): 33.3%
Activity (Mus musculus [41]): 26.7
Activity (Mus musculus [42]): 58.1 10^-2mm
Activity (Mus musculus [43]): Non-toxic
inhibition in vivo at 25 mg/kg (Mus musculus [44]): 25.7%
Activity (Mus musculus [45]): Non-toxic
Activity (Mus musculus [46]): Non-toxic
Activity (Mus musculus [47]): Active
